Test results from ChEMBL document CHEMBL4433206, “Novel Lysine-Based Thioureas as Mechanism-Based Inhibitors of Sirtuin 2 (SIRT2) with Anticancer Activity in a Colorectal Cancer Murine Model” (J Med Chem, 2019).
The source made the active and inactive calls. The rule behind the calls is not given here.

Tests used:
SW948 = assay: Potency index, ratio of TM GI50 to compound GI50 for growth inhibition of human SW948 cells; type: functional
HCT-116 [1] = assay: Potency index, ratio of TM GI50 to compound GI50 for growth inhibition of human HCT116 cells; type: functional
[2] = target: T1, NAD-dependent protein deacetylase sirtuin-3, mitochondrial (Homo sapiens, UniProt Q9NTG7); assay: Inhibition of human SIRT3 assessed as reduction in deacetylase activity using acetylated H3K9 as substrate preincubated for 15 mins followed by substrate addition and measured after 15 mins by UV-HPLC analysis
T1 sequence (Q9NTG7 whole entry): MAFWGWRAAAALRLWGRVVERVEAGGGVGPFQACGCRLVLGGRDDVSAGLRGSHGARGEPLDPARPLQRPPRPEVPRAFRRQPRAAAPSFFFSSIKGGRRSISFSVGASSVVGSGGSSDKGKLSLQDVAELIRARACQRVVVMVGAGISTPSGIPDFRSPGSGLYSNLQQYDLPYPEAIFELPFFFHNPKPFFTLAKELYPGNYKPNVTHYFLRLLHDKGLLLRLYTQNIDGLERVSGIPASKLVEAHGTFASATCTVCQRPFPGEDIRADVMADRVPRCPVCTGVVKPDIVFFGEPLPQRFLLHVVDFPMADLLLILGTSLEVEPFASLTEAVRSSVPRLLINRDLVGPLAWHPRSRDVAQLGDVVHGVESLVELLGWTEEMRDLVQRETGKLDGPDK

HCT-116 [3] = assay: Antitumor activity against human HCT116 cells harboring KRAS G13D mutant xenografted in NSG mouse assessed as tumor growth inhibition by measuring reduction in tumor volume at 25 mg/kg, ip administered daily for 12 days and measured daily during compound dosing; type: functional, organism-based
Method in brief: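 NSG mice, female and male, about 4–8 weeks old, were implanted with 1 × 10⁶ HCT116 cells on both sides of the abdomen. Tumours grew 3–5 days until visible. Compound was given ip daily for 12 days in vehicle containing 10% DMSO and 10% Kolliphor EL (dosing solution 10 mg/mL); control mice received vehicle. Tumour volume was measured daily; tumours were excised and weighed on the last day. Unpaired two-tailed t-test.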

Structure (SMILES)	RatioGI50 (SW948)	RatioGI50 (HCT-116 [1])	IC50 [2] [µM]	TGI (HCT-116 [3])
CCCCCCCCCCNC(=S)NCCCC[C@H](NC(=O)OCc1ccccc1)C(=O)Nc1ccccc1	2	2	> 200	
CCCCCCCCNC(=S)NCCCC[C@H](NC(=O)OCc1ccccc1)C(=O)Nc1ccccc1				inactive
